Compound activity: PubChem BioAssay, several laboratories
S1P4 antag: human S1P4 receptor antagonism. S1P4-expressing cells, antagonist mode, reporter read-out. 0.26% of 220,000 active. inhibition, % at 4.98 µM; in the data active = inhibition above about 29%;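 note: 0% = wells stimulated with agonist and 100% = vehicle wells without agonist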
S1P3 antag: blocks the human S1P3 receptor | CHO S1P3 NFAT-BLA reporter, FRET fluorescence, antagonist mode | Q99500 | 0.27% of 170,000 active | inhibition, % at 4.98 µM;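 active = inhibition above the plate cutoff, the mean inhibition of test wells on that plate plus 3 SD, cut at about 28% in these data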;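 note: cells challenged with S1P at its EC80 of 0.8 µM; blue over green emission ratio from cleaved BLA substrate after 4 h stimulation; 0% = S1P-stimulated wells and 100% = unstimulated DMSO-only wells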
Target sequence (Q99500 whole entry, looked up): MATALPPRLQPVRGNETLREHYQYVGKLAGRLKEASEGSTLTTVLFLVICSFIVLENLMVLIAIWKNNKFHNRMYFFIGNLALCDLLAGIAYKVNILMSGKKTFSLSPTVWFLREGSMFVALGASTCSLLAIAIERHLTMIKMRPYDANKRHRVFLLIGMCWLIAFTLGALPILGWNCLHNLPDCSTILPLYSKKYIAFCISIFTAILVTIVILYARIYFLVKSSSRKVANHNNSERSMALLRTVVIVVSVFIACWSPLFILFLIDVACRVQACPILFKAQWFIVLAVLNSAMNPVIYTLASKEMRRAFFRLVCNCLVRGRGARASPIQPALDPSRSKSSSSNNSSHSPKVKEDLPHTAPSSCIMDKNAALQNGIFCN
Lmaj promast: inhibitors of Leishmania major promastigote growth; Leishmania major promastigotes, resazurin fluorescence viability; 9% of 200,000 active; inhibition, % at 10 µM; AID 1063; in the data active = inhibition above about 50%;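 note: promastigotes grown with compound for 44 hours at 28 °C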
S1P4 ag: human S1P4 receptor agonism; activation, % at 4.98 µM; O95977; S1P4-expressing cell line, agonist reporter assay; 0.35% of 220,000 active; AID 1509; in the data active = activation above about 11%;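 note: 0% = DMSO vehicle and 100% = reference agonist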
MDM2 E3 inh: blocks human Mdm2 ubiquitin ligase activity; Q00987; cell-based MDM2 ubiquitination luciferase reporter, 2 h; 0 = plate control, 100 = twice control, blank-subtracted; signal enhancement, % at 5 µM; 0.11% of 210,000 active;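 active = signal enhancement of 30% or more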;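 note: luminescence tracks abundance of the self-degrading MDM2-luciferase fusion protein; higher signal means inhibition of MDM2 E3 ligase activity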
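Material: stable MDM2–luciferase fusion reporter cells / Quantity: 2000 cells/well / Dosing: single 5 µM compound dose, 0.2% final DMSO / Buffer or medium: DMEM / Schedule: 4 h cell settling then 2 h compound exposure, 37 °C / Detection: luminescence with SteadyLite reagent, 15 min at room temperature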
* = called active by the depositor; nt = no result shown. This excerpt belongs to a sample that is enriched for hits.

SMILES	S1P4 antag	S1P3 antag	Lmaj promast	S1P4 ag	MDM2 E3 inh
Cc1nc(NC(=O)c2ccccc2)sc1-c1csc(NCc2ccccc2)n1	4.6	nt	85.9*	-2.2	-20.0
OCCNc1c2ccccc2nc2ccccc12	-30.4	-5.2	99.9*	8.5	1.5
CC1=NOC(=O)/C1=C\c1ccc(-c2ccc(Br)cc2C(=O)O)o1	5.2	-2.9	-3.8	-0.4	-28.2
O=C(CC(=O)c1cccc([N+](=O)[O-])c1)Nc1ccccc1Cl	3.8	-22.1	4.7	1.0	-7.3
Cn1c(=O)[nH]c(=O)c2c1nc(Br)n2C/C=N/Nc1ccccc1	9.0	8.4	65.2*	-2.1	-36.3
COc1cccc(/C=N/NC(=O)Cn2nc(C)c([N+](=O)[O-])c2C)c1O	2.2	2.9	81.9*	0.3	-26.8
CN(C1=C(N2CCOCC2)C(=O)c2ccccc2C1=O)c1ccccc1	-7.5	-6.0	58.6*	1.0	-22.3
O=C(CN(C(=O)c1ccc(Cl)cc1)C1CCCCC1)Nc1ccc(Cl)c([N+](=O)[O-])c1	-16.6	-0.5	85.1*	0.0	-3.4
Cc1cccc(N2CCN(C(=O)c3ccncc3)CC2C)c1 (stereo unspecified)	11.6	-3.0	-2.0	1.4	-13.4
Cc1cc(C)c2nc(N3CCC(C(=O)N4CCCC4)CC3)sc2c1	7.5	-3.0	0.5	0.9	-7.8
CCOCCCNC(=O)C(c1ccc(OC)cc1)N(Cc1cccs1)C(=O)c1ccccn1 (stereo unspecified)	-12.9	13.2	-4.1	-1.0	-37.3
O=C(CCCC(=O)N1CCN(c2ccc([N+](=O)[O-])cc2)CC1)c1ccccc1	-17.2	1.1	85.9*	-1.6	5.7
COc1ccc(O)c(/C=N/NC(=S)Nc2cccnc2)c1	-1.8	-0.2	94.1*	1.2	-20.3
Cn1cc(S(=O)(=O)NCc2ccc(Cl)cc2)c(=O)n(C)c1=O	2.8	14.7	nt	0.0	-76.4
COCCCN(C(=S)NC(=O)C12CC3CC(CC(C3)C1)C2)c1c(N)n(Cc2ccccc2)c(=O)[nH]c1=O	-0.8	-2.5	-6.5	0.0	0.8
CCOC(=O)c1ccc(N2CSC3=C(C#N)C(c4cccs4)CC(=O)N3C2)cc1 (stereo unspecified)	-22.6	95.8*	-8.1	-1.1	-16.4
Cc1cc(C)c2oc(-c3cccc(NC(=O)c4ccc(F)cc4)c3)nc2c1	-0.3	nt	65.3*	0.7	-1.0
Cc1cccc(N2CCN(C(=O)c3cc(C)oc3C)CC2C)c1 (stereo unspecified)	-0.4	2.1	56.0*	0.0	-10.5
CC(C)C(=O)Nc1cccc(NC(=S)NC(=O)c2ccc([N+](=O)[O-])cc2)c1	1.5	nt	5.9	0.2	-0.9
CCC(C)N(C)C1CCN(C(=S)Nc2cccc(SC)c2)CC1 (stereo unspecified)	-0.1	-8.4	75.9*	-0.1	-14.6
CC(=O)Nc1ccc(NC(=O)C2CCCN(C(=O)c3ccc(Cl)cc3)C2)cc1 (stereo unspecified)	-5.3	-11.5	3.7	0.6	-13.2
CCCc1[nH]nc2c1C(c1cn[nH]c1-c1ccc(F)cc1)C(C#N)=C(N)O2 (stereo unspecified)	-2.9	2.6	73.1*	0.3	-18.2
CC(=O)c1ccc(N2CCN(C(=O)Nc3ccc(C(C)C)cc3)CC2)cc1	-5.0	9.2	64.6*	-2.7	-26.4
COc1cc(CNCCCN2CCOCC2)c(Br)cc1OCC(=O)Nc1ccccc1C	-2.9	6.1	57.3*	-0.1	-10.2
O=C(CN1CCOCC1)NN=C1CCCCCCCCCCC1	-19.2	-8.1	52.0*	-0.2	-4.3
SMILES	S1P4 antag	S1P3 antag	Lmaj promast	S1P4 ag	MDM2 E3 inh
COc1ccc(CNC(=S)N/N=C/c2ccncc2)cc1	-9.7	-5.0	54.1*	-1.2	-2.6
CN(Cc1ccccc1)C(=O)COc1ccc(Br)cc1Cl	-5.7	-3.0	nt	0.2	-13.3
COC(=O)c1c(NC(=O)CSc2nc3ccccc3c(=O)n2-c2ccccc2)sc(C)c1C	-16.9	4.0	99.4*	-1.4	-15.9
CCOC(=O)c1cccc(NC(=O)/C=C/c2ccc3c(c2)OCO3)c1	5.0	16.3	8.6	1.6	-14.5
CCc1cccc(NC(=S)N(CCOC)C(C)c2ccco2)c1 (stereo unspecified)	8.7	3.2	nt	0.7	nt
CCOc1ccc(-c2cc(NC(=O)Cn3ncc4c3-c3ccccc3OC4)on2)cc1OCC	-18.6	-19.2	10.6	-0.2	-11.7
O=C(c1cccc(Br)c1)N1CCN(c2cnn(-c3ccccc3)c(=O)c2Cl)CC1	-14.0	-12.3	84.1*	1.8	-11.9
Cc1cc(OCCOCCN(C)C)ccc1Cl	-17.7	-9.9	89.0*	0.0	-87.6
O=C(CCS(=O)(=O)c1ccccc1)Nc1ccccc1F	7.7	-7.8	4.9	1.6	-18.6
CCOc1ccc(S(=O)(=O)Nc2ccccc2C(=O)Nc2ccccc2N2CCOCC2)cc1	-17.5	7.4	19.3	2.7	-6.8
COc1cccc(CNC23CC4CC(CC(C4)C2)C3)c1OCc1ccccc1	19.3	-8.7	91.6*	-2.3	-20.1
C=CCc1c(C)nc(C)nc1N/N=C/c1ccccc1O	-7.0	nt	98.8*	-1.5	-8.2
O=c1c(-c2ccccc2)[n+]([O-])c2ccccc2n1O	4.0	-6.6	-6.6	-0.9	-16.2
N=c1c(-c2nc3ccccc3[nH]2)cc(C(=O)c2cccs2)nn1-c1ccccc1	-1.1	nt	99.9*	-0.5	-7.8
CCOC(=O)C1(CCOc2ccccc2)CCN(Cc2ccc(CO)o2)CC1	-8.5	1.0	61.7*	0.3	5.4
CCOC(=O)c1ccc(N2CCN(c3ccc(F)cc3)CC2)c(NC(=O)Nc2cccc(OC)c2)c1	2.9	5.3	96.5*	0.8	-22.8
COc1cc2c(cc1NC(=O)COC(=O)C(CCSC)NC(=O)c1ccccc1Cl)oc1ccccc12 (stereo unspecified)	-4.4	-0.1	66.7*	0.0	2.8
CC(C)(C)c1ccc(OCCCNCc2ccccc2)cc1	-4.1	-16.0	99.5*	0.5	1.8
Cc1ccc(-c2cc(C(F)F)nc(NCC3CCCO3)n2)cc1 (stereo unspecified)	-4.6	nt	64.2*	-2.2	4.8
COc1ccccc1N1C(=O)c2cccc3c(C(=O)O)ccc(c23)C1=O	-13.0	nt	-2.4	2.2	0.1
CCOC(=O)c1ccccc1NC(=O)CN1CCC(n2nnc3cc(C(F)(F)F)ccc32)CC1	-5.5	-7.5	nt	-0.1	nt
COc1ccc(N(C(=O)c2cnccn2)C(C(=O)NC2CCCCC2)c2ccc(Cl)cc2)cc1 (stereo unspecified)	-15.9	nt	-3.4	1.4	nt
Cc1cc(C)cc(NC(=O)CSc2nnc(-c3ccccc3Br)o2)c1	-7.8	-8.3	18.4	3.1	-0.9
COC(=O)N/N=C/c1ccc([N+](=O)[O-])o1	-12.2	nt	99.2*	1.7	nt
